Experimental data: ChEMBL document CHEMBL1140096, “Discovery of novel nitrobenzothiazole inhibitors for Mycobacterium tuberculosis ATP phosphoribosyl transferase (HisG) through virtual screening” (J Med Chem, 2008)
Activity calls are given as the source filed them. The calls are words filed in the database; no cut-off is given here.

Columns and labels:
[1] = target: T1, ATP phosphoribosyltransferase (Mycobacterium tuberculosis) (UniProt P9WMN1); experiment: Inhibition of Mycobacterium tuberculosis HisG assessed as phosphoribosyl ATP production at 10 uM by spectrophotometry
T1 sequence (whole entry): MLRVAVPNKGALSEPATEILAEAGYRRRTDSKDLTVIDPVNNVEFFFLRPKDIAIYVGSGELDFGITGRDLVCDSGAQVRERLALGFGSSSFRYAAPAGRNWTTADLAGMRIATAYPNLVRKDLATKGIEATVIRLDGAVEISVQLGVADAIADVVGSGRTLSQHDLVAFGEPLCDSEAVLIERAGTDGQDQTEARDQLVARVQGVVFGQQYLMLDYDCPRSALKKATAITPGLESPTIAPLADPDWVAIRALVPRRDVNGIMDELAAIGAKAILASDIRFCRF

[2] = system: Mycolicibacterium smegmatis; experiment: Antimycobacterial activity against Mycobacterium smegmatis ATCC 700084 at 12 ug/mL; assay type: functional, organism-based
Procedure, shortened: (§1)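 M. smegmatis ATCC 700084 pre-grown 2 days in 7H9 with 0.2% glucose and 0.05% Tween80, then plated on 7H10 agar (0.2% glycerol) containing compound at 1, 3, 6, 12 or 25 μg/ml. Plates were incubated 4 days at 37 °C and growth was judged by inspection. Controls were no-compound and DMSO plates, plus kanamycin 25 μg/ml.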

[3] = system: Mycolicibacterium smegmatis; experiment: Antimycobacterial activity against Mycobacterium smegmatis ATCC 700084 at 25 ug/mL; assay type: functional; procedure, shortened: as §1
[4] = target: T2, ATP phosphoribosyltransferase (Mycobacterium tuberculosis, UniProt P9WMN1); experiment: Inhibition of Mycobacterium tuberculosis HisG assessed as phosphoribosyl ATP production by spectrophotometry
T2 sequence (P9WMN1 whole entry): T1 sequence (whole entry)

[5] = target: T1, ATP phosphoribosyltransferase (Mycobacterium tuberculosis); experiment: Inhibition of Mycobacterium tuberculosis HisG assessed as phosphoribosyl ATP production at 1 uM by spectrophotometry
[6] = Inhibition of Escherichia coli HisG

Nc1nc(SCc2ccccc2)c(N)c(SCc2ccccc2)n1
inhibition [1]: 48%

O=[N+]([O-])c1ccc(Nc2cc(Nc3cccc(O)c3)c3nonc3c2[N+](=O)[O-])c(O)c1
Activity [2]: Active
inhibition at 25 µg/mL [3]: 100%
IC50 [4]: 11.9 µM
inhibition [1]: 46%

O=C(CC(NC(=O)c1ccccc1)c1ccccc1)Nc1nc2ccc([N+](=O)[O-])cc2s1 (configuration not stated)
IC50 [4]: 6 µM
Ki [4]: 2 µM
inhibition [1]: 71%
inhibition [5]: 35%

O=C(CSc1nnc(-c2ccccc2)c(-c2ccccc2)n1)Cc1nccs1
IC50 [4]: 4 µM
Ki [4]: 2 µM
inhibition [1]: 76%
inhibition [5]: 40%

O=c1oc2ccccc2c(O)c1Cc1c(O)c2ccccc2oc1=O [DICUMAROL]
Ki [6]: 50 µM

Cc1cc(/N=N/c2ccc(S(=O)(=O)O)cc2)c(N)c(/N=N/c2ccc(S(=O)(=O)O)cc2)c1N
inhibition [1]: 45%

O=[N+]([O-])c1ccc2c(/N=N/c3ccc4ccccc4c3O)c(O)cc(S(=O)(=O)O)c2c1
IC50 [4]: 10 µM
inhibition [1]: 50%

Oc1c(Cl)c(Cl)c(Cl)c(Cl)c1Cl [PENTACHLOROPHENOL]
Ki [6]: 50 µM

O=[N+]([O-])c1ccc(O)c([N+](=O)[O-])c1 [2,4-DINITROPHENOL]
Ki [6]: 50 µM

COc1cc(C2C(C(=O)c3ccc(Cl)cc3)=C(O)C(=O)N2Cc2cccnc2)cc(OC)c1OC (configuration not stated)
inhibition [1]: 20%

CN(CC(=O)O)c1nc2cc([N+](=O)[O-])ccc2s1
inhibition [1]: 15%

O=C(NNC(=O)c1cc([N+](=O)[O-])cc([N+](=O)[O-])c1Br)Nc1ccccc1
IC50 [4]: 5.5 µM
inhibition [1]: 71%

COc1ccc(COC(=O)C2=C(C)NC3=C(C(=O)CC(c4cccs4)C3)C2c2cccs2)cc1 (configuration not stated)
IC50 [4]: 10 µM
inhibition [1]: 50%

CCOC(=O)C(=O)Nc1nc2ccc([N+](=O)[O-])cc2s1
IC50 [4]: 13.9 µM
inhibition [1]: 39%
